Source: ChEMBL document CHEMBL4706647, “Development and optimization of halogenated vinyl sulfones as Nrf2 activators for the treatment of Parkinson's disease” (Eur J Med Chem, 2021)
Activity calls are given as the source filed them. No cut-off for these calls is given here.

Experiments:
[1] = target: T1, Nuclear factor erythroid 2-related factor 2 (Mus musculus) (UniProt Q60795); experiment: Activation of Nrf2 in mouse BV-2 cells assessed as increase in Sod1 mRNA expression after 6 hrs by RT-qPCR analysis; assay type: cell-based; conditions: filed as activator, dose 0.03-1 µM
T1 sequence (whole entry): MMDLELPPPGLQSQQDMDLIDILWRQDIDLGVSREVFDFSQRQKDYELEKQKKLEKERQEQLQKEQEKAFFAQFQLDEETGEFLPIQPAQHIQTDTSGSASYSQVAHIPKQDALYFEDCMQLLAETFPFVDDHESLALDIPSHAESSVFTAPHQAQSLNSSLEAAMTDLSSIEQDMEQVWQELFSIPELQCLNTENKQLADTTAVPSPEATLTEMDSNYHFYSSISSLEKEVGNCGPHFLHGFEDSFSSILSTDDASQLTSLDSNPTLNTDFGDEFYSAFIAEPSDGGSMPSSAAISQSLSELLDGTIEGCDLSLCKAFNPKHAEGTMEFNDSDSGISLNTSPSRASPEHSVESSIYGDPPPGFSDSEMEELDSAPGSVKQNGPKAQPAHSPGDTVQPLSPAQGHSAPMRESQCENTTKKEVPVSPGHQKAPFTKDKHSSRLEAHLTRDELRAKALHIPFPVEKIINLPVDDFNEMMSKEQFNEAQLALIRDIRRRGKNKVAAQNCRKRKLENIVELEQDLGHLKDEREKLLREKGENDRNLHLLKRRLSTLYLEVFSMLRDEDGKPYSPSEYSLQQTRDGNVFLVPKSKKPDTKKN
In short: (§1)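 BV-2 cells exposed to a range of concentrations for 6 h. Ho1, Gclc, Gclm and Sod1 mRNA quantified by RT-qPCR and expressed relative to vehicle-treated control. Mean ± SEM, n = 3; Student's t-test.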

[2] = Cytotoxicity against mouse BV-2 cells assessed cell viability at 0.3 uM measured after 6 hrs by Ez-cytox reagent based assay relative to control; conditions: read-out: Activity
In short: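 BV-2 cells (1.0 × 10⁴/well) grown 24 h at 37 °C, 5% CO2, then treated 6 h at […]. Viability expressed as percent of control.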

[3] = target: T1, Nuclear factor erythroid 2-related factor 2 (Mus musculus); experiment: Activation of Nrf2 in mouse BV-2 cells assessed as increase in HO1 expression after 6 hrs by Western blot analysis; assay type: cell-based; conditions: filed as activator, dose 0.02-10 µM
In short: (§2)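 BV-2 microglia grown in RPMI-1640 with 10% FBS, penicillin-streptomycin and 2 mM L-glutamine at 37 °C, 5% CO2. Cells exposed to a range of concentrations for 6 h, then HO-1, GCLC, GCLM and SOD1 protein measured by Western blot. Band intensity normalized to β-actin and given as fold of vehicle control. Mean ± SEM, n = 3, three separate experiments.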

[4] = target: T1, Nuclear factor erythroid 2-related factor 2 (Mus musculus); experiment: Activation of Nrf2 in mouse BV-2 cells assessed as increase in HO1 mRNA expression at 1 uM after 6 hrs by RT-qPCR analysis relative to control; assay type: cell-based; conditions: filed as activator; in short: as §1
[5] = tested on: Mus musculus; experiment: Neuroprotective activity in MPTP-induced C57BL/6 mouse model of Parkinson's disease assessed as […] TH-immunoreactive fiber density at 30 mg/kg, po pretreated for 1 day followed by MPTP challenge and subsequent compound dosing for 2 days measured 6 days post-MPTP challenge by immunohistochemistry; assay type: functional, organism-based; conditions: time 7.0 day
In short: (§3)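 Male C57BL/6 mice, 10 weeks old, 23–26 g, n = 10 per group. Dosed 30 mg/kg p.o. for 3 consecutive days in 10% N-methyl-2-pyrrolidone/20% Tween-80 in water. On day 2, MPTP-HCl 20 mg/kg i.p. given four times at 2 h intervals. Coat-hanger (scored 1–5, test done twice) and vertical grid tests run 6 days after MPTP. Brains taken next day for anti-TH immunohistochemistry (1:1000, DAB).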

[6] = tested on: BV-2; experiment: Antiinflammatory activity in mouse BV-2 cells assessed as inhibition of LPS-induced iNOS expression at 2 uM preincubated for 6 hrs followed by LPS stimulation and measured after 24 hrs by Western blot analysis; assay type: functional, cell-based; conditions: time 30.0 hrs
In short: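 BV-2 cells pretreated with compound, then stimulated with LPS. iNOS protein measured by Western blot with β-actin as internal control. Mean ± SEM, n = 3, three separate experiments.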

[7] = target: T1, Nuclear factor erythroid 2-related factor 2 (Mus musculus); experiment: Activation of Nrf2 in mouse BV-2 cells assessed as increase in GCLM expression after 6 hrs by Western blot analysis; assay type: cell-based; conditions: filed as activator, dose 0.02-10 µM; in short: as §2
[8] = target: T1, Nuclear factor erythroid 2-related factor 2 (Mus musculus); experiment: Activation of Nrf2 in mouse BV-2 cells assessed as increase in HO1 mRNA expression after 6 hrs by RT-qPCR analysis; assay type: cell-based; conditions: filed as activator, dose 0.03-1 µM; in short: as §1
[9] = tested on: Mus musculus; experiment: Neuroprotective activity in MPTP-induced C57BL/6 mouse model of Parkinson's disease assessed as reduction in time to turn at 30 mg/kg, po pretreated for 1 day followed by MPTP challenge and subsequent compound dosing for 2 days measured 6 days post MPTP challenge by vertical grid test; assay type: functional, organism-based; conditions: time 7.0 day; in short: as §3

Activity [1]: Dose-dependent effect
Activity [3]: Dose-dependent effect
fold change (FC) [4]: 6
Activity [7]: Dose-dependent effect
Activity [8]: Dose-dependent effect
Compound: O=S(=O)(/C=C/c1ncccc1Cl)c1ccccc1Cl
viability at 6 h, 0.3 µM [2]: 100%
Activity [5]: Active
inhibition [6]: Active
Activity [9]: Active
